Assay results pooled from the literature.
Lines come from different studies, so protocols differ.
CYP3A7: Cytochrome P450 3A7 (CYP3A7, Homo sapiens, UniProt P24462)

Compound | tested on | assay | system | setting | endpoint | result
O=C(c1ccc(F)cc1F)N1CCC(NCCSC(c2ccc(F)cc2)c2ccc(F)cc2)CC1 |  | metabolic stability | mouse, liver microsomes | 10 µM, 1 h, pH 7.4 | compound remaining | ~30%
C=C(C)[C@@]12O[C@@]3(/C=C/C=C/C=C/CCC)O[C@@H]1[C@@H]1[C@@H]4O[C@]4(CO)[C@@H](O)[C@]4(O)C(=O)C(C)=C[C@H]4[C@@]1(O3)[C@H](C)[C@H]2OC(=O)c1ccccc1 | MT4 | cell growth or viability, ATP luminescence |  | 96 h | IC50 | > 0.034 µM
C=C(C)[C@]12C[C@@H](COC(=O)c3ccccc3)[C@@]34OC5(O[C@@H]1[C@@H]3[C@@H]1O[C@]1(CO)[C@@H](O)[C@@]1(O)[C@H]4[C@H]([C@H](C)[C@@H]1OC(=O)c1ccccc1)[C@H](C)CCCCCC[C@H]5O)O2 | MT4 | cell growth or viability, ATP luminescence |  |  | CC50 | > 7 µM
C=C(C)[C@@]1(O)[C@H](OC(=O)/C=C/C=C/C=C/CCC)[C@@H]2[C@@H]3O[C@]3(CO)[C@@H](O)[C@]3(O)C(=O)C(C)=C[C@H]3[C@@]2(O)[C@H](C)[C@H]1OC(=O)/C=C/c1ccc(O)c(OC)c1 | MT4 | cell growth or viability, ATP luminescence |  | 96 h | IC50 | > 0.034 µM
O=S(=O)(O)C(F)(F)C(F)(F)C(F)(F)C(F)(F)C(F)(F)C(F)(F)C(F)(F)C(F)(F)F | CYP3A7 | enzyme activity, inhibitor, mass spectrometry |  |  | IC50 | 16.8 µM
COC(=O)N[C@H](C(=O)NN(CC[C@@]1(Cc2ccccc2)C(=O)N([C@H]2c3ccccc3C[C@H]2O)C[C@@H]1O)Cc1ccc(Br)cc1)C(C)(C)C | MT4 | cell growth or viability, XTT |  | 5 days | CC50 | > 50 µM
O=C(O)C(F)(F)C(F)(F)C(F)(F)C(F)(F)C(F)(F)C(F)(F)C(F)(F)F | CYP3A7 | enzyme activity, inhibitor |  | 100 µM, pH 7.4 | inhibition | 35.8%
N=c1c2c(-c3ccccc3)c(-c3ccccc3)n(Cc3ccccc3)c2ncn1[C@H]1CC[C@H](O)CC1 |  | metabolic stability | Sprague-Dawley rat, hepatocytes | 1 µM, 4 h | compound remaining | 44%
CCCCCC/C=C/CC(=O)O[C@@]12[C@H](OC(=O)c3ccccc3)[C@@H](C)[C@]3(O)[C@@H]4C=C(C)C(=O)[C@@]4(O)[C@H](O)C(CO)=C[C@H]3[C@@H]1C2(C)C | MT4 | cell growth or viability, ATP luminescence |  |  | CC50 | > 7 µM
C=C(C)[C@@]12O[C@@]3(/C=C/C=C/CCCCC)O[C@@H]1[C@@H]1[C@@H]4O[C@]4(CO)[C@@H](O)[C@]4(O)C(=O)C(C)=C[C@H]4[C@@]1(O3)[C@H](C)[C@H]2OC(=O)/C=C/c1ccccc1 | MT4 | cell growth or viability, ATP luminescence |  | 96 h | IC50 | > 0.034 µM
CC[C@H](C)[C@H]1C(=O)N2CCC[C@H]2C(=O)O[C@H](C(C)(C)C)C[C@@H](C)C[C@H](O)[C@H](C)C2=N[C@@H](CCC(=O)N[C@@H](Cc3ccc(OC)cc3)C(=O)N(C)[C@@H](C)C(=O)N1C)CS2 |  | metabolic stability | female CD-1 mouse, liver microsomes | 1 µM, 0 h, pH 7.4 | compound remaining | 100%
C=C(C)[C@@]12O[C@@]3(c4ccccc4)O[C@@H]1[C@@H]1[C@@H]4O[C@]4(CO)[C@@H](O)[C@]4(O)C(=O)C(C)=C[C@H]4[C@@]1(O3)[C@H](C)[C@H]2OC(=O)/C=C/C=C/C=C/CCC | MT4 | cell growth or viability, ATP luminescence |  | 96 h | IC50 | > 0.034 µM
CC[C@H](C)[C@H]1C(=O)N2CCC[C@H]2C(=O)O[C@H](C(C)(C)C)C[C@@H](C)C[C@H](O)CC2=N[C@@H](CCC(=O)N[C@@H](Cc3ccc(OC)cc3)C(=O)N(C)[C@@H](C)C(=O)N1C)CS2 |  | metabolic stability | female CD-1 mouse, liver microsomes | 1 µM, 0 h, pH 7.4 | compound remaining | 100%
